Assay results: the array DNA melting data of Ke et al. (doi:10.1101/2024.01.08.574731)

How the values were obtained:
[1] = melting temperature; fluorescence melt of hairpins on a sequencing array, two-state fit, raised by 9.35 °C to match UV melts; settings: sodium 0.088 M
Outline: (§1)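 Melting temperature and folding enthalpy were derived from bootstrapped two-state fits. The fitted temperatures were raised by 9.35 °C to agree with UV melts, and four replicates were combined by inverse variance. The underlying data were Cy3 fluorescence images of library hairpins, with annealed Cy3 and quencher oligos, on a sequenced MiSeq flow cell in 50 mM Na-HEPES pH 8.0, 25 mM NaCl, taken in 2.5 °C steps up to 60 °C, normalised to pre-quench Cy3 and to control constructs.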

[2] = folding enthalpy; higher = less favourable; fluorescence melt of hairpins on a sequencing array, two-state fit; settings: sodium 0.088 M
Outline: as §1

| Sequence | Tm [1] | folding enthalpy [2] |
| --- | --- | --- |
| GGTGCGGGAAACTGCGCC ((.((.(....).)).)) | 52.7 °C | -49.1 kcal/mol |
| GGTGCTGGAAACAGCATC (.(((((....))))).) | 54.1 °C | -30.3 kcal/mol |
| GGTGGAGGAAACTCCATC (.(((((....))))).) | 49.4 °C | -26.6 kcal/mol |
| GGTGGAGGAAACTCCGTC (..((((....))))..) | 37.8 °C | -15.4 kcal/mol |
| GGTGGAGGAAACTCTGCC ((..(((....)))..)) | 42 °C | -27 kcal/mol |
| GGTGGAGGAAACTTCACC ((((.((....)).)))) | 50.1 °C | -33.4 kcal/mol |
| GGTGGCACGAAAGTGACC (((..(((....)))))) | 45.6 °C | -15.5 kcal/mol |
| GGTGGCGAAAGCCCGACC ((((((....)))..))) | 41.5 °C | -12.8 kcal/mol |
| GGTGGCGAAAGCCGAACC ((((((....)))..))) | 45.3 °C | -14.9 kcal/mol |
| GGTGGCGGAAACGCTGCC ((..(((....)))..)) | 54.5 °C | -31.8 kcal/mol |
| GGTGGGGGAAACTCCACC (((((.(....).))))) | 56.4 °C | -45.9 kcal/mol |
| GGTGGTGCGAAAGCAACC (((..(((....)))))) | 53.3 °C | -15.4 kcal/mol |
| GGTGGTGGAAACATCACC ((((.((....)).)))) | 52.3 °C | -41.3 kcal/mol |
| GGTGGTGGAAACATCGCC ((.(.((....)).).)) | 44.6 °C | -27.4 kcal/mol |
| GGTGGTTCGAAAGAAACC (((..(((....)))))) | 41.5 °C | -20.4 kcal/mol |
| GGTGTACGAAAGTATACC (((.(((....))).))) | 53.3 °C | -47.6 kcal/mol |
| GGTGTAGAAATACACC ((((((....)))))) | 53.7 °C | -29.6 kcal/mol |
| GGTGTAGGAAACTACATC (.(((((....))))).) | 42.2 °C | -27.4 kcal/mol |
| GGTGTAGGAAACTATGCC ((..(((....)))..)) | 35.7 °C | -32.3 kcal/mol |
| GGTGTCCGAAAGGAAACC (((.(((....))).))) | 52.7 °C | -27.9 kcal/mol |
| GGTGTCGAAAGACCCACC ((((((....)))..))) | 45.1 °C | -12.1 kcal/mol |
| GGTGTCGGAAACGACGCC ((.((((....)))).)) | 64.5 °C | -28.6 kcal/mol |
| GGTGTCGGAAACGATGCC ((..(((....)))..)) | 49.4 °C | -26.7 kcal/mol |

| Sequence | Tm [1] | folding enthalpy [2] |
| --- | --- | --- |
| GGTGTGGGAAACTGCACC ((((..(....)..)))) | 47.7 °C | -26.3 kcal/mol |
| GGTGTTCGAAAGAAACC (((.(((....)))))) | 34.1 °C | -14.1 kcal/mol |
| GGTGTTGGAAACAACACC (((((((....))))))) | 66.5 °C | -38.4 kcal/mol |
| GGTGTTGGAAACAGCACC ((((.((....)).)))) | 51.8 °C | -37.1 kcal/mol |
| GGTGTTTCGAAAGAAACC (((..(((....)))))) | 42.5 °C | -13.2 kcal/mol |
| GGTTAAGGAAACTTAATC (.(((((....))))).) | 31.7 °C | -21.7 kcal/mol |
| GGTTACGAAAGTAGTACC ((((((....)))..))) | 34.8 °C | -14.8 kcal/mol |
| GGTTACGAAAGTATCACC ((((((....)))..))) | 28.2 °C | -12.5 kcal/mol |
| GGTTAGAAATAACC (((((....))))) | 40 °C | -16.4 kcal/mol |
| GGTTAGGAAACTAACC ((((((....)))))) | 52.3 °C | -35.6 kcal/mol |
| GGTTAGGGAAACCTAGCC ((.((((....)))).)) | 46.3 °C | -27.2 kcal/mol |
| GGTTATCGAAAGATACC (((.(((....)))))) | 43.1 °C | -25 kcal/mol |
| GGTTATCGAAAGATCACC (((.(((....))).))) | 42.3 °C | -30.4 kcal/mol |
| GGTTCACGAAAGTGGACC (((.(((....))).))) | 63 °C | -38 kcal/mol |
| GGTTCAGAAATGAACC ((((((....)))))) | 54.6 °C | -38.8 kcal/mol |
| GGTTCAGCGAAAGCTACC (((..(((....)))))) | 32.7 °C | -16 kcal/mol |
| GGTTCAGGAAACTAAACC ((((.((....)).)))) | 28.6 °C | -15.3 kcal/mol |
| GGTTCCCGAAAGGGACC (((.(((....)))))) | 59.9 °C | -23 kcal/mol |
| GGTTCCGAAAGGAAAACC ((((((....)))..))) | 43.6 °C | -18.5 kcal/mol |
| GGTTCCGAAAGGAAACC ((((((....))).))) | 53.7 °C | -25.9 kcal/mol |
| GGTTCCGAAAGGAAGACC ((((((....)))..))) | 42.1 °C | -15.1 kcal/mol |
| GGTTCCGAAAGGACAACC ((((((....)))..))) | 36.7 °C | -19.9 kcal/mol |
| GGTTCCGAAAGGACGACC ((((((....)))..))) | 37.4 °C | -15.8 kcal/mol |

| Sequence | Tm [1] | folding enthalpy [2] |
| --- | --- | --- |
| GGTTCCGAAAGGATTACC ((((((....)))..))) | 34.6 °C | -19.9 kcal/mol |
| GGTTCCGGAAACGGAGCC ((.((((....)))).)) | 58.4 °C | -41.6 kcal/mol |
| GGTTCGCCGAAAGGCACC (((..(((....)))))) | 30.1 °C | -8.49 kcal/mol |
| GGTTCGCGAAAGCGTACC (((.(((....))).))) | 56 °C | -26 kcal/mol |
| GGTTCGGAAACGAACC ((((((....)))))) | 67.3 °C | -33.2 kcal/mol |
| GGTTCGGGAAACCAAACC ((((.((....)).)))) | 40.4 °C | -30.3 kcal/mol |
| GGTTCGGGAAACTGAGCC ((.((.(....).)).)) | 39.3 °C | -27.1 kcal/mol |
| GGTTCTGGAAACGGAACC (((((.(....).))))) | 52.3 °C | -45 kcal/mol |
| GGTTCTGGAAACGGAATC (.(((.(....).))).) | 33 °C | -18.7 kcal/mol |
| GGTTGACCGAAAGGTACC (((..(((....)))))) | 36.4 °C | -16.5 kcal/mol |
| GGTTGAGAAATCAACC ((((((....)))))) | 53.3 °C | -34 kcal/mol |
| GGTTGCGAAAGCAACACC ((((((....)))..))) | 50 °C | -8.28 kcal/mol |
| GGTTGCGAAAGCAAGACC ((((((....)))..))) | 44.2 °C | -14.6 kcal/mol |
| GGTTGCGAAAGCACACC ((((((....))).))) | 53.4 °C | -19.7 kcal/mol |
| GGTTGCGAAAGCACCACC ((((((....)))..))) | 45.1 °C | -11.6 kcal/mol |
| GGTTGCGAAAGCACGACC ((((((....)))..))) | 40.6 °C | -15.8 kcal/mol |
| GGTTGCGAAAGCATAACC ((((((....)))..))) | 45.9 °C | -20.5 kcal/mol |
| GGTTGCGAAAGCATCACC ((((((....)))..))) | 36.2 °C | -13 kcal/mol |
| GGTTGCGAAAGCATTACC ((((((....)))..))) | 37.8 °C | -17.7 kcal/mol |
| GGTTGCGGAAACGCAGCC ((.((((....)))).)) | 63.5 °C | -39.2 kcal/mol |
| GGTTGCGGAAACGCGACC (((.(((....))).))) | 65.8 °C | -37.7 kcal/mol |
| GGTTGGACGAAAGTCACC (((..(((....)))))) | 34.1 °C | -12.2 kcal/mol |
| GGTTGGCGAAAGCCTACC (((.(((....))).))) | 59.6 °C | -25.3 kcal/mol |

| Sequence | Tm [1] | folding enthalpy [2] |
| --- | --- | --- |
| GGTTGGGGAAACTCGACC (((.(.(....).).))) | 39.5 °C | -23.2 kcal/mol |
| GGTTGTACGAAAGTAACC (((..(((....)))))) | 38 °C | -20.9 kcal/mol |
| GGTTGTCGAAAGACCACC (((.(((....))).))) | 48.3 °C | -26.2 kcal/mol |
| GGTTGTGGAAACACAGTC (..((((....))))..) | 29.1 °C | -13.2 kcal/mol |
| GGTTGTGGAAACATAGCC ((.(.((....)).).)) | 31.6 °C | -19.1 kcal/mol |
| GGTTTACCGAAAGGTACC (((..(((....)))))) | 32.4 °C | -9.75 kcal/mol |
| GGTTTAGGAAACTAAACC (((((((....))))))) | 54.2 °C | -54.6 kcal/mol |
| GGTTTCGAAAGAAATACC ((((((....)))..))) | 32.7 °C | -19.6 kcal/mol |
| GGTTTCGAAAGAACCACC ((((((....)))..))) | 34.4 °C | -17.1 kcal/mol |
| GGTTTCGAAAGAATAACC ((((((....)))..))) | 31.5 °C | -20.1 kcal/mol |
| GGTTTCGAAAGAATACC ((((((....))).))) | 38 °C | -25.6 kcal/mol |
| GGTTTCGAAAGAATTACC ((((((....)))..))) | 27.9 °C | -14.2 kcal/mol |
| GGTTTCGGAAACAAAACC (((((.(....).))))) | 36.6 °C | -22.7 kcal/mol |
| GGTTTCGGAAACGAAACC (((((((....))))))) | 66.5 °C | -46 kcal/mol |
| GGTTTGCGAAAGCATACC (((.(((....))).))) | 52.9 °C | -40.6 kcal/mol |
| GGTTTGGCGAAAGCCACC (((..(((....)))))) | 31.9 °C | -8.59 kcal/mol |
| GGTTTGGGAAACCAAGCC ((.((((....)))).)) | 49.9 °C | -33.5 kcal/mol |
| GGTTTTCGAAAGAACACC (((.(((....))).))) | 42.8 °C | -35.5 kcal/mol |
| GGTTTTGAAAAAAACC ((((((....)))))) | 51.5 °C | -26.5 kcal/mol |
| GGTTTTGGAAACAAAATC (.(((((....))))).) | 41.5 °C | -33.4 kcal/mol |
| GGTTTTGGAAACAAAGCC ((.((((....)))).)) | 46 °C | -29.1 kcal/mol |
| GGTTTTTCGAAAGAAACC (((..(((....)))))) | 34 °C | -18.8 kcal/mol |
